Results pooled from the literature.
Lines come from different studies, so protocols differ.
Read-out: DPPH scavenging

SMILES	assay	setting	inhibition [%]
COc1cc(C=CC(=O)CC(c2ccc(N(C)C)cc2)n2ccnc2)ccc1O (stereo not drawn)	–	100 µg/mL	73.5
Cc1ccc(C(C)C)cc1NC(=O)COC(=O)c1ccc(O)cc1	–	100 µg/mL	1.7
CCN(O)N=Nc1ccc(S(=O)(=O)Nc2nccs2)cc1	absorbance	20 µg/mL	6.63
COc1cc(C=Cc2cc(-c3ccc(N(C)C)cc3)nc(O)n2)ccc1O	–	25 µg/mL	46.6
O=S(=O)(Nc1nccs1)c1ccc(N=NN(O)c2ccccc2)cc1	absorbance	180 µg/mL	34.2
Cc1ccc(C(C)C)cc1NC(=O)COC(=O)c1ccc(O)cc1O	–	100 µg/mL	2.4
Cc1ccc(N(O)N=Nc2ccc(S(=O)(=O)Nc3cc(C)on3)cc2)cc1	absorbance	60 µg/mL	19.9
Cc1ccc(C(C)C)cc1NC(=O)COC(=O)/C=C/c1ccccc1	–	100 µg/mL	1.39
COc1cc(C=Cc2cc(-c3ccccc3)nc(O)n2)ccc1O	–	100 µg/mL	73.6
CC1(C)CC[C@]2(C(=O)O)CC[C@]3(C)C(=CC[C@@H]4[C@@]5(C)CC[C@H](O)C(C)(C)[C@@H]5CC[C@]43C)[C@@H]2C1	–	100 µg/mL	95.6
COc1cc(C=CC(=O)CC(c2ccc([N+](=O)[O-])cc2)n2ccnc2)ccc1O (stereo not drawn)	–	12.5 µg/mL	37.1
Cc1cc(NS(=O)(=O)c2ccc(N=NN(O)c3ccccc3)cc2)no1	absorbance	240 µg/mL	33.7
O=C1O[C@H]([C@@H](O)CO)C(O)=C1O	absorbance	120 µM	59
O=C1O[C@H]([C@@H](O)CO)C(O)=C1O	–	25 µg/mL	57.2
Cc1cccc(N(O)N=Nc2ccc(S(=O)(=O)Nc3cc(C)on3)cc2)c1	absorbance	300 µg/mL	37.1
Cc1ccc(C(C)C)cc1NC(=O)COC(=O)/C=C/c1ccccc1O	–	100 µg/mL	1.15
CCN(O)N=Nc1ccc(S(=O)(=O)Nc2onc(C)c2C)cc1	absorbance	180 µg/mL	22.5
Oc1ccc(Br)cc1C=NCCN1CCOCC1	absorbance	160 µM	36.5
